According to ChEMBL document CHEMBL1759912, “Ionic liquid promoted synthesis, antibacterial and in vitro antiproliferative activity of novel α-aminophosphonate derivatives” (Bioorg Med Chem Lett, 2011):
The source made the active and inactive calls. No cut-off for these calls is given here.

Experiments:
Salmonella typhi = experiment: Antibacterial activity against ampicillin-resistant Salmonella typhi NCIM 2501 assessed as bacterial growth inhibition zone at […] after 24 hrs by disc diffusion method; format: functional, organism-based; settings: Salmonella enterica subsp. enterica serovar Typhi
Escherichia coli = experiment: Antibacterial activity against ampicillin-resistant Escherichia coli NCIM 2645 assessed as bacterial growth inhibition zone after 24 hrs by disc diffusion method; format: functional, organism-based
Procedure, shortened: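 Strains activated in nutrient broth, 24 h at their optimum growth temperature. Nutrient agar plates seeded with 100 μl mid-log culture. Sterile 6 mm filter paper discs each loaded with 10 μl of compound solution (10 mg/ml in DMSO, filter-sterilised) and left to diffuse 20 min. Plates incubated 24 h at growth temperature. Controls: ampicillin disc (positive), 10 μl DMSO disc (negative). Zone ≥7 mm counted as susceptible.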

A549 [1] = experiment: Antiproliferative activity against human A549 cells; format: functional, cell-based
Procedure, shortened: (§1)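 A549 and SK-MEL2 cells (from NCCS Pune) grown in DMEM with 5–10% FBS, penicillin and 4 mM L-glutamine at 37 °C, 5% CO2. Plates were seeded 24 h ahead and washed with serum-free medium. Cells were exposed to 0, 2, 4, 8, 16 and 20 μM for […], then cell proliferation was estimated. Results are % cell growth, averaged from triplicate cultures run twice.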

A549 [2] = experiment: Antiproliferative activity against human A549 cells assessed as growth inhibition at 2 to 20 uM after 24 hrs; format: functional
SK-MEL-2 [3] = experiment: Induction of apoptosis in human SK-MEL-2 cells after 6 hrs; format: functional, cell-based
A549 [4] = experiment: Induction of apoptosis in human A549 cells after 6 hrs; format: functional, cell-based
SK-MEL-2 [5] = experiment: Antiproliferative activity against human SK-MEL-2 cells; format: functional, cell-based; procedure, shortened: as §1

SMILES | Activity (Salmonella typhi) | Activity (Escherichia coli) | IC50 (A549 [1]) [µM] | growth inhibition (GI) (A549 [2]) [%] | Activity (SK-MEL-2 [3]) | Activity (A549 [4]) | IC50 (SK-MEL-2 [5]) [µM]
CCOP(=O)(OCC)C(Nc1ccc(I)cc1[N+](=O)[O-])c1ccc(Cl)cc1 (configuration not stated) | Active |  |  |  |  |  | 
CCOP(=O)(OCC)C(Nc1ccc(Cl)cc1[N+](=O)[O-])c1c[nH]c2ccccc12 (configuration not stated) | Active | Active | 11.5 | 80 | Active | Active | 8.43
CCOP(=O)(OCC)C(Nc1ccc(Cl)cc1[N+](=O)[O-])c1cccc(Cl)c1 (configuration not stated) | Active | Active |  |  |  |  | 
CCOP(=O)(OCC)C(Nc1ccc(Cl)cc1[N+](=O)[O-])c1ccc(OC)c(OC)c1 (configuration not stated) | Active | Active |  |  |  |  | 
